Experimental data taken from PMC9166452 (International Journal of Nanomedicine, 2022).
Entries after “also recorded” stand apart in the source; their conditions may differ. Structures can show the parent of a compound that is named as a salt.

Columns and labels:
Caco-2 cell monolayers = test: Bidirectional transport across Caco-2 cell monolayers; assay type: in vitro ADME; settings: AP→BL, 4°C
In short: (§1)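 Monolayers of Caco-2 cells were grown on 0.4-μm polycarbonate Transwell inserts (2×10^5 cells/well) and used only after passing a TEER check. Free or TPGS-micelle test compound (2 μg/mL) was added apically or basolaterally and incubated 4 h at 37°C. Receiver fluid was assayed by HPLC. Verapamil was co-incubated 4 h. AP→BL transport was also run at 4°C. Papp = (dQ/dt)/(A·C0); ER = Papp(BL→AP)/Papp(AP→BL).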

[1] = as above; assay type: in vitro ADME; settings: human, Caco-2
In short: as §1

P-glycoprotein (P-gp) = test: as above; assay type: in vitro ADME; settings: human, Caco-2, with verapamil 100 µM
In short: as §1

[2] = In vitro release in simulated gastrointestinal fluids; assay type: physicochemical
In vivo toxicity [3] = test: In vivo toxicity; design: species or system BALB/c nude mice; settings: after tumor resection surgery, oral
In short: (§2)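 MDA-MB-231 cells (1×10^6/mouse) were injected into the second right mammary gland of nude mice. Caliper volume was V = (a×b2)/2. At 80–100 mm3, tumors were resected under isoflurane, leaving 5–10% residual. Twenty mice were split into four arms (surgery plus PBS, blank TPGS micelles, free or micelle-loaded test compound), dosed orally at equal volume every two days on days 0–14. Tumor size and body weight were followed every two days to day 17. Organs, including jejunum and lungs, and tumors were then taken for histology.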

[4] = test system: orthotopic TNBC (MDA-MB-231 cells); test: Oral treatment combined with surgery on orthotopic TNBC in nude mice; assay type: in vivo, BALB/c nude mice; settings: after tumor resection surgery
In short: as §2

In vivo toxicity [5] = test: In vivo toxicity; design: species or system BALB/c nude mice; settings: 0.25 mg/kg oral
In short: (§3)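 Female BALB/c nude mice (4 weeks old) received MDA-MB-231 cells (1×10^6/mouse) subcutaneously in the right thigh. At 50–100 mm3 they were randomised to PBS, free or micelle-loaded test compound, given 0.25 mg/kg by oral gavage every two days on days 0–14. Tumor size and body weight were taken every two days to day 17, then organs and tumors went to pathology/TUNEL. TIR was derived from mean tumor size, dosed vs control.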

[6] = oral, cited from earlier work
[7] = test system: subcutaneous xenografts of MDA-MB-231 cells; test: Oral treatment of subcutaneous TNBC xenografts in nude mice; assay type: in vivo, BALB/c nude mice
In short: as §3

[8] = mice, oral administration; cited from earlier work
[9] = patients with advanced solid tumors

SMILES: O=C(CC1NCCCC1O)Cn1cnc2cc(Br)c(Cl)cc2c1=O (stereo not shown) [HF, Halofuginone hydrobromide]
- Papp at 4°C compared with 37°C (Caco-2 cell monolayers): lower than those at 37 °C
- Papp A→B at 4 h, 2 μg/mL [1]: 47.3 ± 2.8 nm/s
- Papp B→A at 4 h, 2 μg/mL [1]: 87.2 ± 1.6 nm/s
- efflux ratio at 4 h, 2 μg/mL [1]: 1.84
- Papp A→B at 4 h, 2 μg/mL (P-glycoprotein (P-gp)): 62.5 ± 7.5 nm/s
- Papp B→A at 4 h, 2 μg/mL (P-glycoprotein (P-gp)): 59 ± 1 nm/s
- efflux ratio at 4 h, 2 μg/mL (P-glycoprotein (P-gp)): 0.94
- cumulative release percentage (CRP) of HF ([2]; simulated gastric fluids, from 0 to 8 hours): 53.25%
- cumulative release percentage (CRP) of HF ([2]; simulated gastric fluids, from 8 to 12 hours): 19.6%
- cumulative release percentage (CRP) of HF ([2]; simulated gastric fluids, within 24 hours): 80.03%
- cumulative release percentage (CRP) of HF ([2]; simulated intestinal fluids, from 0 to 8 hours): 54.39%
- cumulative release percentage (CRP) of HF ([2]; simulated intestinal fluids, from 8 to 12 hours): 18.17%
- cumulative release percentage (CRP) of HF ([2]; simulated intestinal fluids, within 24 hours): 82.61%
- body weight change (In vivo toxicity [3]): caused the loss of body weight; also recorded: significant loss of body weight
- histology of jejunum (H&E) (In vivo toxicity [3]): jejunum bleeding; also recorded: jejunum congestion was found
- expression of Bcl-2, Bax and Caspase-3 in tumor (immunohistochemistry) [4]: regulated by HF and HTPM treatment
- lung metastasis (H&E, visual inspection) [4]: normal histological features without any tumors
- tumor growth vs PBS- and FTPM-treated groups [4]: significant delay in tumor growth
- tumor necrosis (H&E staining) [4]: larger necrotic area than those from the PBS- and FTPM-treated groups
- tumor inhibition rate (TIR) ([4]; every two days on days 0–14): 43.57% ± 1.15
- histology of jejunum / bleeding (H&E) (In vivo toxicity [5]): jejunum hemorrhage
- body weight change (In vivo toxicity [5]; every two days on days 0–14): caused the loss of body weight
- "acute" maximum tolerated dose (MTD) [6, 9]: 3.5 mg/day
- dose-limiting toxicities (DLT) [6, 9]: nausea, vomiting, and fatigue
- dose recommended for chronic administration in Phase II clinical studies [6]: 0.5 mg/day
- tumor inhibition rate (TIR) ([7]; 0.25 mg/kg HF, oral gavage, every two days on days 0–14): 47.55% ± 1.32
- tumor size vs untreated mice ([7]; 0.25 mg/kg oral, 12 days after oral administration): significant reduction in tumor size
- tumor necrosis (H&E staining) ([7]; 0.25 mg/kg oral, tumor sections): larger necrotic area than those from the PBS group
- expression of Bcl-2, Bax and Caspase-3 in tumor (immunohistochemistry) ([7]; 0.25 mg/kg oral, tumor tissues): markedly upregulated the expression of Bax and Caspase-3, and downregulated the expression of Bcl-2
- detection in plasma and red blood cells [8]: not detected in plasma and red blood cells
- persistence in kidneys, liver and lungs [8]: up to 48 hours
